Shown are actives, neighbours in structure and some others; about 4.6% of the full set was active somewhere.
CHO parental Ca: signal in parental CHO cells, OX1R antagonist counter-screen | parental CHO-K1, ATP-induced calcium, Fluo-8 fluorescence | inhibition, % at 5.6 µM | 330,000 compounds, 0.63% hits;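 active means inhibition above that plate's mean sample inhibition plus 3 SD, cut at about 26% in these data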;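 further: 0% = ATP-challenged DMSO wells and 100% = DMSO wells without ATP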
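material = parental CHO cells | also added = ATP as calcium-mobilizing challenge | dosing = single point at 5.6 µM | detection = intracellular calcium via Fluo-8 no-wash fluorescent dye | read-out = % inhibition | benchmarks = low control ATP plus DMSO, high control DMSO only | repeats = one well per compound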
GPR7 antag: blocks human GPR7 receptor signaling; P48145; GPR7-expressing cells, fluorescence antagonist assay; inhibition, % at 4.4 µM; 290,000 compounds, 1.1% hits; AID 1861; in the data active means inhibition above about 16%, passing the limit was not always enough;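 further: cells stimulated with the agonist NPW; 0% = agonist with vehicle and 100% = vehicle without agonist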
Target sequence (P48145 whole entry, looked up): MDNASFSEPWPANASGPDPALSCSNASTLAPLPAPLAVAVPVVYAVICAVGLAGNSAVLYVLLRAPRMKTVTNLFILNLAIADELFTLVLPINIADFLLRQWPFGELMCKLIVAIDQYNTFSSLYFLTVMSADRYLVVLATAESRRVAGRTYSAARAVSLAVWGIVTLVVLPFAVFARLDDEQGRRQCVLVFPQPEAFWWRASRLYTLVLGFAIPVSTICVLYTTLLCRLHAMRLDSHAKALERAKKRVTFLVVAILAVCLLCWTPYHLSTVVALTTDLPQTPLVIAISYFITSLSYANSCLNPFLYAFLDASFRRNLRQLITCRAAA
OX1R antag-1: human HCRTR1 antagonism; O43613; CHO/OX1R cells, Fluo-8 calcium fluorescence, orexin A; inhibition, % at 5 µM; 330,000 compounds, 0.43% hits; AID 434989;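 active means inhibition above its plate's threshold, mean inhibition of all tested compounds on the plate plus 3 SD, cut at about 37% in these data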;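 further: 0% = orexin A challenge wells and 100% = SB-334867-A antagonist wells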
TAAR1 antag: human TAAR1 antagonism; 360,000 compounds, 1.5% hits; Q96RJ0; inhibition, % at 3 µM; AID 624466; CHO RD-HGA16 TAAR1, Fluo-8 calcium fluorescence, antagonist;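 active means inhibition above a per-plate cutoff, the mean inhibition of test compounds on that plate plus 3 SD, cut at about 49% in these data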;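 further: 0% = DMSO plus EC80 beta-PEA response and 100% = DMSO alone without agonist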
Target sequence (Q96RJ0 whole entry, looked up): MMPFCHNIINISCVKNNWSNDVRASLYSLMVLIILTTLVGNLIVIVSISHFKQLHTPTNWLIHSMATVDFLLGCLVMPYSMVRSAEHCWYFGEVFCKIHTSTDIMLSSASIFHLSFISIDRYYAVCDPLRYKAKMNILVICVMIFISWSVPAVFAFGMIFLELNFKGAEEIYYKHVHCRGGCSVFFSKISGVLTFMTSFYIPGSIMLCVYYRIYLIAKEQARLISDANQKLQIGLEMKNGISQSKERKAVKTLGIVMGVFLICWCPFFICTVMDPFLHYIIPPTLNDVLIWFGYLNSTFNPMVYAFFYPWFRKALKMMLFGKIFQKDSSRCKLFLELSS
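Test system: hTAAR1-expressing CHO RD-HGA16 cells, Gα16-coupled; Probe or stimulus: EC80 β-phenethylamine stimulus; Compound dosing: single nominal final test compound concentration of 3 µM; Timing: 140 s kinetic read after compound, 140 s after agonist; Signal: Fluo-8 calcium-sensitive fluorescence; Measure: % inhibition of agonist calcium response; Controls: DMSO and EC80 PEA controls.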
TAAR1 agonist: human TAAR1 agonism. AID 624467. 360,000 compounds, 0.99% hits. Q96RJ0. CHO RD-HGA16 TAAR1, Fluo-8 calcium fluorescence; vehicle wells 0%, saturating PEA agonist 100%. activation, % at 3 µM;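 active means activation above the mean activation of all test compounds in the run plus 3 SD, cut at about 38% in these data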
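System: CHO-derived RD-HGA16 cells with stable Gα16 and human TAAR1. Times: 17-24 h plating, Fluo-8 75 min 37 °C, 30 min RT. Measured by: calcium-sensitive Fluo-8 signal, excitation 470-495, emission 515-575 nm. Read-out basis: % activation relative to PEA EC100 response. Control set: DMSO and PEA EC100. Repeats: no replicates (n 1).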
OX1R antag-2: blocks the human orexin 1 receptor. O43613. OX1R-expressing cells, FRET antagonist read-out. inhibition, % at 6.6 µM. 330,000 compounds, 1.8% hits; in the data active means inhibition mostly above about 38%, no sharp cut-off; inactive means mostly below about 40%;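 further: 0% = agonist challenge alone and 100% = reference antagonist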
GPR7 antag conf: confirmation of human GPR7 antagonists; 2,400 compounds, 52% hits; AID 1952; GPR7-expressing cells, calcium fluorescence antagonist mode; inhibition, % at 4.4 µM; shares compounds with GPR7 antag; in the data active means inhibition above about 24%;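 further: stimulated with the GPR7 agonist NPW; 0% = agonist plus vehicle and 100% = vehicle alone without agonist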
MCHR1 antagonist: antagonizes human MCHR1, a GPR7 antagonist counter-screen | shares compounds with GPR7 antag | MCHR1-expressing cells, fluorescence antagonist assay | inhibition, % at 4.4 µM | 2,400 compounds, 62% hits | AID 2148; in the data active means inhibition above about 22%;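 further: 0% = vehicle with agonist and 100% = vehicle without agonist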
* marks the source's active call; other numbers are inactive results; nt = no result shown.

SMILES	CHO parental Ca	GPR7 antag	OX1R antag-1	TAAR1 antag	TAAR1 agonist	OX1R antag-2	GPR7 antag conf	MCHR1 antagonist
Cc1ccc(Nc2nc(N)nc(CSc3nc(C)cc(C)n3)n2)cc1	-20	26*	-34	-6	6	38	15	14
COc1ccc(-c2cc(-c3nnc(COC(=O)CC4CCCC4)o3)c3ccccc3n2)cc1OC	-2	-2	-27	29	4	4	nt	nt
COc1ccc([C@@H]2CC(=O)[C@@H]3CN(S(=O)(=O)c4ccc(Cl)cc4)[C@H](c4ccc(C)cc4)C[C@@H]3N2S(=O)(=O)c2ccccc2)cc1	nt	nt	nt	-32	0	nt	nt	nt
COC(=O)C(C(=O)OC)c1ccc(-n2cccc2)cc1	-4	35*	-10	-8	0	26	12	9
Cc1cccn2c(CN[C@@H]3CCCC[C@H]3c3ccccc3)c(C(=O)N3CCOCC3)nc12	-21	29*	-58	31	8	28	19	25*
COc1ccc(C(=O)OCC(=O)Nc2nnc(-c3ccccc3)o2)cc1	-12	32*	-12	-27	1	52*	-3	-12
Clc1ccc(CN2C3=NCCCN3c3ccccc32)cc1Cl	-32	24*	-29	3	5	22	26*	27*
CCOC(=O)c1cc(-c2ccc(OC)cc2F)nc2c1c(C)nn2CCC#N	-26	29*	-21	17	15	10	33*	23*
CC1CCCN(S(=O)(=O)c2cc(C(=O)NCc3ccco3)ccc2Cl)C1 (stereo not drawn)	-8	nt	-15	1	-2	4	nt	nt
COC(=O)C1OC(OC2CC[C@]3(C)C(CC[C@@]4(C)[C@@H]3CC=C3[C@@H]5CC(C)(C)CC[C@]5(C(=O)OC5OC(CO)C(O)C(O)C5O)CC[C@]34C)C2(C)C)C(O)C(O)C1O[C@H]1OCC(O)C(O)C1O (stereo partly drawn)	-5	nt	16	nt	nt	-3	nt	nt
COCc1cc(C)nc(SCc2ccc([N+](=O)[O-])cc2)c1C#N	-9	29*	-17	0	4	23	9	13
COC(=O)c1c(C)[nH]c(C=O)c1-c1ccccc1	-12	-13	-12	12	2	11	nt	nt
O=S(=O)(c1ccccc1)N1CCCc2nc(-c3ccccc3)ccc21	nt	nt	nt	13	2	nt	nt	nt
O=C(c1cccc([N+](=O)[O-])c1)N1CCOCC1	11	-3	6	-4	5	15	nt	nt
CSc1ccccc1OCc1cc(C(=O)N2CCC(Oc3cccnc3)CC2)no1	3	28*	3	21	3	26	14	47*
CC(=O)Nc1ccc(S(=O)(=O)N(CCCN2CCOCC2)Cc2cccs2)cc1	-20	25*	-1	9	7	5	1	16
CCCOc1ccc(NC(=O)c2c(-c3ccccc3)noc2C)cc1	-17	-11	-19	2	-3	1	nt	nt
CCCc1c(-c2ccccc2F)ncn1CCc1ccccc1OC	nt	nt	nt	38	17	nt	nt	nt
C=CCOc1ccccc1C(=O)/C=C1/C(=O)Nc2ccccc21	33*	37*	17	12	2	20	59*	82*
COCCNC(=O)CN1CCN(S(=O)(=O)c2ccc3c(c2)CCCC3)CC1	-16	nt	-34	2	0	6	nt	nt
CC(=O)NC(C)(c1ccccc1)c1nc(-c2ccc(N(C)C)cc2)cs1 (stereo not drawn)	nt	nt	nt	-15	-1	nt	nt	nt
Clc1ccc(OCCOCCN2CCc3ccccc3C2)c(Cl)c1	-12	30*	-16	-27	36	13	17	30*
Cc1cc(C[n+]2cc(Br)ccc2N)c2ncccc2c1	-8	30*	-19	-32	4	11	29*	16
CC(C)(C)NC(=O)NC(=O)COC(=O)CNC(=O)c1cc(Cl)cc([N+](=O)[O-])c1	-10	-1	-8	-3	0	68	nt	nt
CC1CC(CN)CC(CO)C1 (stereo not drawn)	1	-7	1	-17	0	4	nt	nt
SMILES	CHO parental Ca	GPR7 antag	OX1R antag-1	TAAR1 antag	TAAR1 agonist	OX1R antag-2	GPR7 antag conf	MCHR1 antagonist
CSc1cccc(NC(=O)Nc2nc3c(C)cccc3s2)c1	14	23	4	38	5	22	33*	76*
Cc1ccccc1Cn1c(O)c(N=NC(=S)Nc2ccccc2F)c2ccccc21	-3	-15	-37	11	-1	2	nt	nt
Cc1ccc(NC(=O)C(C)OC(=O)CCN=C2NS(=O)(=O)c3ccccc32)cc1 (stereo not drawn)	-12	nt	-23	-3	0	12	nt	nt
CNC(=O)/C(C#N)=C/c1c(N(Cc2ccccc2)Cc2ccccc2)nc2c(C)cccn2c1=O	-3	39*	-16	22	18	14	23	49*
Cc1ccc(Nc2nc(N)nc(CSC(=S)N3CCOCC3)n2)cc1	-16	-6	-22	-14	1	17	nt	nt
O=C(O)CCCC(=O)Nc1nc(-c2ccc(F)cc2)cs1	-11	-7	2	4	11	35	nt	nt
CCC(Oc1ccccc1)C(=O)Nc1ccc(S(=O)(=O)NCC2CCCO2)cc1 (stereo not drawn)	7	23*	8	-1	36	8	-13	34*
O=C(N[C@@H](Cc1ccccc1)C(=O)NCCc1c[nH]c2ccccc12)c1ccco1	-9	2	-17	3	4	7	nt	nt
COc1ccc(C(=O)/C=C/C(=O)N(CC(=O)NC2CCCCC2)Cc2ccccc2OC)c(O)c1	nt	-6	nt	0	8	nt	nt	nt
Cc1cc(C(=O)N2CCCC(CO)(Cc3ccc(F)cc3F)C2)nn1C (stereo not drawn)	nt	nt	nt	6	3	nt	nt	nt
O=C(c1ccccc1[N+](=O)[O-])n1cnc2ccccc21	0	-6	4	0	-2	15	nt	nt
C=CCc1cc(/C=C/c2nc(O)c([N+](=O)[O-])c(=O)[nH]2)cc(OC)c1O	7	-1	-7	-10	7	74	nt	nt
C=CCNCCCOc1ccc(Cl)cc1C(C)(C)C	-1	25*	-26	-6	21	11	25*	37*
CCOC(=O)c1cc2ccccc2n1CCN(CC)CC	-17	31*	-42	-13	23	8	6	6
Cc1ccc(N(CC(O)Cn2c3ccccc3c3ccccc32)S(C)(=O)=O)cc1 (stereo not drawn)	0	24*	21	44	11	31	30*	45*

High-throughput results as filed in PubChem.
